Assay results taken from ChEMBL document CHEMBL4842320, “Cryptic Biosynthesis of the Berkeleypenostatins from Coculture of Extremophilic Penicillium sp” (J Nat Prod, 2021).
pIC50: −log10 of the molar value. Values after ≈ are worked out from the molar mass of the structure shown. Active and inactive are the calls of the source. The calls are words filed in the database; no cut-off is given here.

Key:
Staphylococcus aureus [1] = assay: Antibacterial activity against wild-type Staphylococcus aureus assessed as minimum inhibitory concentration by alamar blue dye based broth microdilution method; type: functional
Staphylococcus aureus [2] = assay: Antibacterial activity against multidrug resistant strains of Staphylococcus aureus assessed as minimum inhibitory concentration by alamar blue dye based broth microdilution method; type: functional
Bacillus anthracis = assay: Antibacterial activity against Bacillus anthracis assessed as minimum inhibitory concentration by alamar blue dye based broth microdilution method; type: functional
Stromelysin-1 = Stromelysin-1 (Homo sapiens, UniProt P08254); assay: Inhibition of MMP-3 (unknown origin)
Procedure, shortened: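 MMP-3 inhibition measured with a commercial MMP-3 drug discovery kit.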

[3] = test system: Panel NCI-60 (60 carcinoma cell lines); assay: Anticancer activity against human Panel NCI-60 (60 carcinoma cell lines) assessed as total growth inhibition at 1 to 10 uM measured after 48 hrs by SRB assay; type: functional, cell-based; conditions: dose 1-10 µM
Procedure, shortened: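 NCI Developmental Therapeutics Program 60-human-tumour-cell-line five-dose screen, with total growth inhibition (TGI) as the end-point.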

HPAF-II [4] = assay: Cytotoxicity against human HPAF-II cells assessed as reduction in cell viability at upto 50 uM by MTT assay; type: functional, cell-based; conditions: dose microM <=50
Procedure, shortened: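 Vybrant MTT proliferation assay on HPAF-II cells harvested with 0.25% trypsin/0.53 mM EDTA, with viability checked after harvest. Compounds were tested up to 50 μM.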

HPAF-II [5] = assay: Antiinvasive activity against human HPAF-II cells assessed as reduction in cell invasion at 1.25 uM measured upto 24 hrs by CMFDA dye staining based fluorescence assay; type: functional; conditions: time hrs <=24
Procedure, shortened: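 Matrigel-coated invasion inserts with 8 μm pores. HPAF-II cells were harvested, resuspended in serum-free DMEM and labelled with CellTracker CMFDA. Compound was diluted in serum-free DMEM to a final 1.25 μM. Run in triplicate, with untreated cells as control and NNGH as positive control.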

HPAF-II [6] = assay: Inhibition of cell migration in human HPAF-II cells at 1.25 uM measured upto 24 hrs by CMFDA dye staining based fluorescence assay; type: functional; conditions: time hrs <=24
Procedure, shortened: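 Fluoroblok 96-well insert migration kinetics. HPAF-II cells were harvested at ~80% confluency, resuspended at 5 ×10^5 cells/mL in serum-free DMEM and stained with CellTracker CMFDA. Compound was present at a final 1.25 μM over 24 h. Run in triplicate, with untreated cells as control and NNGH as positive control.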

Sequence of Stromelysin-1 (P08254 whole entry): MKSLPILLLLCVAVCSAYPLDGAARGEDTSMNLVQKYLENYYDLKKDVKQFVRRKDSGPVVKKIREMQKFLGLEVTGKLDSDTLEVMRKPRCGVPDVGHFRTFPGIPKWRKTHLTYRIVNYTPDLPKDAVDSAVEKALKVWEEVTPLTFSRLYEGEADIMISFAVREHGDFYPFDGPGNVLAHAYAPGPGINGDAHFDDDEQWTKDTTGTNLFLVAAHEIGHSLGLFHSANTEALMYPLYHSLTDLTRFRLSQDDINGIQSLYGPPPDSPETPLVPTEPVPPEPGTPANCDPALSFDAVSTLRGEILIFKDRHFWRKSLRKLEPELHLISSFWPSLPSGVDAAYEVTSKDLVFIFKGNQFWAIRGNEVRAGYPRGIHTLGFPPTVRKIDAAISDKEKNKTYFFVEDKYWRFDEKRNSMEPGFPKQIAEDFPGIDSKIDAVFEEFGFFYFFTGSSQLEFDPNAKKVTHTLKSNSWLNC

SMILES	MIC (Staphylococcus aureus [1]) [µg/mL]	MIC (Staphylococcus aureus [2]) [µg/mL]	MIC (Bacillus anthracis) [µg/mL]	pIC50 (Stromelysin-1)	Activity [3]	Activity (HPAF-II [4])	Activity (HPAF-II [5])	inhibition at 1.25 µM (HPAF-II [6]) [%]
CCCCCCC/C=C/[C@@H]1O[C@@]2(O)C(=O)C=C3C[C@@H](O[C@@H]4O[C@H](CO)[C@@H](O)[C@H](O)[C@H]4O)C[C@H]3[C@@H]2C=C1C	17 (≈ 32.5 µM)	17 (≈ 32.5 µM)	17 (≈ 32.5 µM)	–	–	–	–	–
CCCCCCC/C=C/[C@@H]1O[C@@]2(O)C(=O)C=C3C[C@H](O[C@@H]4O[C@H](CO)[C@@H](O)[C@H](O)[C@H]4O)C[C@H]3[C@@H]2C=C1C	4 (≈ 7.65 µM)	4 (≈ 7.65 µM)	4 (≈ 7.65 µM)	4.30	Active	inactive	inactive	30
O=C(O)c1cn(C2CC2)c2cc(N3CCNCC3)c(F)cc2c1=O [CIPROFLOXACIN]	–	–	0.064 (≈ 0.193 µM)	–	–	–	–	–
CCCCCCC/C=C/[C@@H]1O[C@]23C(=O)C[C@@]4(C[C@H](O[C@@H]5O[C@H](CO)[C@@H](O)[C@H](O)[C@H]5O)C[C@H]4[C@@H]2C=C1C)OC3=O	–	–	–	–	inactive	inactive	inactive	30
